# Reference: PubChem BioAssay AID504535 (Broad Institute, 2011)
# Values joined by “and” are separate entries in the source; they are usually repeats but may differ in a detail not shown here. Identical values can stand only once. Results filed as inconclusive are left out. Active and inactive are the calls of the source.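 The calls were made as follows: active = luminescence drop with fitted half-effect dose at most ten times the top tested dose, in every repeat; inconclusive = repeats disagree, flat moderate inhibition, or unreliable curve fit; inactive = every repeat flat, too weak, or signal rising.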
# Test system: not listed separately
# Assay: inhibitors of HMLE_shECad breast CSC-like cells, dose response, cell-based, CellTiter-Glo luminescence, primary HTS retest, dry powder, set 5 (AID 504535)
# Details: HMLE_shECad viability, CellTiter-Glo luminescence, 72 h; at 19.5 µM (top of the series)
# Outline: (§1)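 Assay system: HMLE_shECad cells, E-cadherin-knockdown EMT-induced breast cancer stem cell model. Amount: 2000 cells/well. Medium: serum-free CSC medium. Compound: 100 nL pinned compound. Times: about 72 h compound exposure at 37 °C, 5% CO2. Signal: CellTiter-Glo ATP luminescence, reagent diluted 1:3 in PBS.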
row,SMILES,"activity change, negative = inhibition"
1,CC(C)NC(=O)c1ccc(COc2ccccc2)o1,-14.2% (inactive)
2,C/C(=C\C(=O)NC1=NCCS1)c1ccc(C)cc1,-1.94% (inactive)
3,Cc1csc(NCc2ccc(COc3ccccc3)o2)n1,-11.4% (inactive)
4,CNC(=O)c1csc(NC(=O)c2ccc(COc3ccccc3)o2)n1,-8.68% (inactive)
5,Cc1csc(NC(=O)c2ccc(COc3cccc(S(C)(=O)=O)c3)o2)n1,-13.6% (inactive)
6,C/C(=C\C(=O)NC1=NCCS1)c1ccc(CC(C)C)cc1,3.46% (inactive)
7,CCN(CC)C(=O)c1ccc(COc2ccccc2)o1,8.61% (inactive)
8,O=C(Nc1nncs1)c1ccc(COc2ccccc2)o1,-7.89% (inactive)
9,Cn1c(C(=O)NC2=NCCS2)cc2ccccc21,-9.82% (inactive)
10,COCc1ccc(C(=O)Nc2nc(C)cs2)o1,1.05% (inactive)

# Same assay, conditions: HMLE_shECad viability, CellTiter-Glo luminescence, 72 h; at 30 µM (top of the series)
row,SMILES,"activity change, negative = inhibition"
1,Cc1ccc2cc(C(=O)NC3=NCCS3)n(C)c2c1,-12.6% (inactive)

# Test system: HMLE_shECad viability, CellTiter-Glo luminescence, 72 h
# Assay: as above
# Details: not given
# Outline: as §1
row,SMILES,AC50
1,O=C(COc1c(Cl)cc(Cl)cc1Cl)N/N=C/c1ccc[nH]1,1.44 µM
2,Cc1csc(NC(=O)c2ccc(COC3CCCCC3)o2)n1,17 µM
3,Cc1csc(NC(=O)c2ccc(CCc3ccccc3)o2)n1,0.895 µM
4,Cc1cc(C)c(OCC(=O)N/N=C/c2ccc[nH]2)c(C)c1,9.43 µM
5,CCc1ccc(/C=C/C(=O)NC2=NCCS2)cc1,1.67 µM
6,Cc1cc(Br)ccc1OCC(=O)N/N=C/c1ccc[nH]1,3.76 µM
7,CC(C)c1ccc(/C=C/C(=O)N(C)C2=NCCS2)cc1,21.2 µM
8,O=C(Nc1nc(C(F)(F)F)cs1)c1ccc(COc2ccccc2)o1,13.2 µM
9,Cc1csc(NC(=O)c2ccc(COCc3ccccc3)o2)n1,6.04 µM
10,CC(C)Cc1ccc(/C=C/C(=O)NC2=NCCS2)cc1,0.57 µM
11,CC(C)c1ccc(/C=C/C(=O)Nc2cncs2)cc1,11.4 µM
12,Cc1cccc(OCc2ccc(C(=O)Nc3nc(C)cs3)o2)c1,0.259 µM and 0.332 µM
13,N#Cc1csc(NC(=O)c2ccc(COc3ccccc3)o2)n1,18.1 µM
14,Cc1csc(NC(=O)c2ccc(CNc3ccccc3)o2)n1,0.676 µM
15,N#Cc1ccc(/C=C/C(=O)NC2=NCCS2)cc1,29.2 µM
16,Cc1ccc(OCc2ccc(C(=O)Nc3nc(C)cs3)o2)cc1,2.51 µM
17,CC(C)c1ccc(/C=C/C(=O)NC2=NCCS2)cc1,2.97 µM
18,COc1cccc(OCc2ccc(C(=O)Nc3nc(C)cs3)o2)c1,0.348 µM
19,Cc1csc(NC(=O)c2ccc(COc3ccccn3)o2)n1,17.8 µM
